Measurements reported in ChEMBL document CHEMBL3112484, “Design, synthesis, and biological evaluation of a series of piperazine ureas as fatty acid amide hydrolase inhibitors” (Bioorg Med Chem, 2014).
Values after ≈ are worked out from the molar mass of the structure shown.

Tests used:
[1] = molecular target: T1, Fatty-acid amide hydrolase 1 (Rattus norvegicus, UniProt P97612); experiment: Apparent inhibition of rat FAAH using AMCAA as substrate after 30 mins by fluorescence assay
T1 sequence (P97612 whole entry): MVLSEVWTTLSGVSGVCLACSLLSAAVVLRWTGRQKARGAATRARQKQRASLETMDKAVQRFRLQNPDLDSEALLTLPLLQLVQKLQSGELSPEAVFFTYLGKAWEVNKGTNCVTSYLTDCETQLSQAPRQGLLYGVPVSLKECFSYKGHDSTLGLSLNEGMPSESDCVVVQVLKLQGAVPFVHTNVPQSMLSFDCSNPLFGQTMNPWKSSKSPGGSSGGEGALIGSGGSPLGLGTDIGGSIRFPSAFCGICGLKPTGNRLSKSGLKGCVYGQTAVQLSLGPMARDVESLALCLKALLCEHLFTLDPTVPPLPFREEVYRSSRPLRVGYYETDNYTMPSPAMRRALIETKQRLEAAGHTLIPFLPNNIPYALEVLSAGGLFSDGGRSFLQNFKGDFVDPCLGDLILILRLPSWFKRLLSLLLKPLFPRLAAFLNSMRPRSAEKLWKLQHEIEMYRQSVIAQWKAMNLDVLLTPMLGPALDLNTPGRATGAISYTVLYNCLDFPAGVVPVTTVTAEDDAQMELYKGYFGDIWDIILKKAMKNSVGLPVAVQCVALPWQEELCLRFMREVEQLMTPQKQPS
Method in brief: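 Rat FAAH enzyme fraction (125–250 ng final) was reacted with AMCAA substrate across a range of compound concentrations at 37 °C. Buffer: 125 mM Tris-HCl pH 9.0, 1 mM EDTA, 0.4 mM HEPES, 0.2% glycerol, 0.02% Triton X-100, 0.3% fatty acid free BSA. Fluorescence read at ex 355/em 460 nm, scaled to solvent (100%) and zero-time (0%). IC50 determined at a 30 min reaction.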

[2] = molecular target: T2, Fatty-acid amide hydrolase 1 (Homo sapiens, UniProt O00519); experiment: Apparent inhibition of human FAAH expressed in CHOK1 cells using AMCAA as substrate after 30 mins by fluorescence assay; assay type: cell-based, CHO-K1
T2 sequence (O00519 whole entry): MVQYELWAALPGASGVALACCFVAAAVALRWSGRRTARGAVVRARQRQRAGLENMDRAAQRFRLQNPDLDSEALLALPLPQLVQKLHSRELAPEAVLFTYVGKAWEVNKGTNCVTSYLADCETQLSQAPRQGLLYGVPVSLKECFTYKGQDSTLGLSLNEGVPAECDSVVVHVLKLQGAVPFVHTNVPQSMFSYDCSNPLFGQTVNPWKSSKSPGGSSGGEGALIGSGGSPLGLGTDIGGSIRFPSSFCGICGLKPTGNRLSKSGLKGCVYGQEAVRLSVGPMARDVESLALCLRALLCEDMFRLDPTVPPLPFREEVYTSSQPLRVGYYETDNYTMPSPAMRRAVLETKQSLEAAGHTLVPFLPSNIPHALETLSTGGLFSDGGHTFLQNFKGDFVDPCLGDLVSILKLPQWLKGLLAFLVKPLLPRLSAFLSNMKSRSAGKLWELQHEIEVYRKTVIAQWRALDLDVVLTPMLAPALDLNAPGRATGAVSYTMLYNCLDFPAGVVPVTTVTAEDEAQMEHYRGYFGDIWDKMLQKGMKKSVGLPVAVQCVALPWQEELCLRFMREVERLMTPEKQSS
Method in brief: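 Enzyme source: CHO-K1 cells stably expressing human FAAH cloned from a human brain library, grown in Ham's F-12 with 10% FBS and 800 µg/mL G418, then homogenized in 10 mM Tris, 1 mM EDTA, 10 mM MgCl2. Fraction (125–250 ng final) was incubated with AMCAA at 37 °C in Tris-HCl pH 9.0 buffer with BSA. Fluorescence read at ex 355/em 460 nm; solvent = 100%, zero-time count = 0%. IC50 from a 30 min reaction.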

[3] = Solubility of the compound in aqueous buffer at pH 6.8 by HPLC analysis; assay type: physicochemical
Method in brief: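 Small volumes of compound DMSO solution were added to aqueous buffer at pH 6.8 and incubated. Precipitate was removed by filtration, and the filtrate concentration was measured by HPLC.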

Rattus norvegicus [4] = experiment: Analgesic activity in po dosed Sprague-Dawley rat complete Freund's adjuvant-induced inflammatory pain model assessed as attenuation of tactile allodynia administered for 5 days measured 4 hrs after treatment; assay type: functional, organism-based; conditions: in the assay text read “administered 5 days after CFA injection” for “administered for 5 days”
Method in brief: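 Six-week-old male Sprague Dawley rats received 150 µL CFA into the plantar surface of the right hind paw; sham rats got liquid paraffin instead. Five days after injection, a single oral dose of 1, 3 or 10 mg/kg was given, with 0.5% methylcellulose as vehicle. Ipsilateral tactile allodynia was scored blinded with von Frey filaments 4 h post-dose. Mean and SE, 8–10 rats.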

Rattus norvegicus [5] = experiment: Analgesic activity in po dosed Sprague-Dawley rat sciatic nerve injury-induced neuropathic pain model assessed as attenuation of tactile allodynia administered for 7 days measured 2 hrs after treatment; assay type: functional, organism-based; conditions: in the assay text read “administered 7 days after nerve injury” for “administered for 7 days”
Method in brief: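 Seven-week-old male Sprague Dawley rats under pentobarbital had the right common peroneal nerve tightly ligated with 4-0 silk and transected distally; in sham rats the nerve was exposed only. Seven days later, rats got an oral dose of 1, 3 or 10 mg/kg or 0.5% methylcellulose vehicle. Ipsilateral tactile allodynia was scored blinded with von Frey filaments 2 h post-dose. Mean and SE, 8 rats.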

Mus musculus = experiment: Analgesic activity in ICR mouse assessed as inhibition of acetic acid-induced writhing at 10 mg/kg, po pretreated for 60 mins followed by acetic acid-challenge measured for 20 mins relative to control; assay type: functional
Method in brief: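 Mice received compound po at 10 mg/kg as a suspension in 0.5% methylcellulose (10 mL/kg). After 60 min, 0.6% (v/v) acetic acid (10 mL/kg) was given ip. Each mouse was then placed alone in an observation chamber. Treated mice were compared with vehicle-treated mice by Student's t-test.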

[6] = Ratio of drug level in brain to plasma in rat at 3 mg/kg, po; assay type: ADME, organism-based; design: dose 3 mg/kg, route oral; conditions: read-out: BPR
Method in brief: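 Rats were dosed orally at 0.03, 0.3 or 3 mg/kg as a suspension in 0.5% methylcellulose. Compound levels in plasma and brain were quantified by LC/MS/MS. Cmax, Tmax and AUC are means of n = 3.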

[7] = molecular target: T3, Fatty-acid amide hydrolase 1 (Homo sapiens) (UniProt O00519); experiment: Irreversible inhibition of FAAH (unknown origin) using AMCAA as substrate at 10 nM by fluorescence assay; conditions: TDE = time-dependent effect
T3 sequence (whole entry): T2 sequence (O00519 whole entry)

Brain [8] = experiment: AUC in rat brain at 3 mg/kg, po by LC/MS/MS analysis; assay type: ADME, organism-based; design: dose 3 mg/kg, route oral; conditions: in vivo
Method in brief: (§1)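 Rats given single oral doses of 0.03, 0.3 or 3 mg/kg as a suspension in 0.5% methylcellulose. Brain drug levels were measured by LC/MS/MS over time, and AUC is reported in ng h/g. Each value is the mean of n = 3.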

Brain [9] = experiment: AUC in rat brain at 0.3 mg/kg, po by LC/MS/MS analysis; assay type: ADME, organism-based; design: dose 0.3 mg/kg, route oral; conditions: in vivo; method in brief: as §1
Brain [10] = experiment: AUC in rat brain at 0.03 mg/kg, po by LC/MS/MS analysis; assay type: ADME, organism-based; design: dose 0.03 mg/kg, route oral; conditions: in vivo; method in brief: as §1

SMILES | IC50 [1] | IC50 [2] | solubility [3] | inhibition in vivo at 10 mg/kg (Mus musculus) | also measured
O=C(Nc1cccnn1)N1CCN(c2cncc(-c3ccc(F)cc3F)c2)CC1 | 74 nM | 140 nM |  |  | 
O=C(Nc1cccnn1)N1CCN(c2ccnc(-c3ccc(F)cc3F)c2)CC1 | 12 nM | 28 nM |  |  | 
O=C(Nc1cccnn1)N1CCN(c2cccc(-c3ccc(F)cc3F)n2)CC1 | 13 nM | 36 nM |  |  | 
CCCCC/C=C\C/C=C\C/C=C\C/C=C\CCCC(=O)NCCO [ANANDAMIDE] |  |  |  |  | AUC (Brain [8]): 311.6 ng·h/g; AUC (Brain [9]): 232.9 ng·h/g; AUC (Brain [10]): 64.3 ng·h/g
O=C(Nc1cccnn1)N1CCN(c2cc(-c3ccc(F)cc3F)ncn2)CC1 | 1.7 nM | 1.5 nM |  |  | 

Further lines, with some results ahead:

IC50 [1] | IC50 [2] | solubility [3] | SMILES | inhibition in vivo at 10 mg/kg (Mus musculus) | also measured
34 nM | 23 nM | 52 µg/mL (≈ 131 µM) | O=C(Nc1cccnn1)N1CCN(c2ccnc(-c3ccc(F)cc3F)n2)CC1 |  | 
0.28 nM | 0.72 nM | 3.1 µg/mL (≈ 7.8 µM) | O=C(Nc1cccnn1)N1CCN(c2nccc(-c3ccc(F)c(F)c3)n2)CC1 | 34.7% | Activity (Rattus norvegicus [4]): Dose-dependent effect; Activity (Rattus norvegicus [5]): Dose-dependent effect; Kp [6]: 2; inhibition [7]: tde; AUC (Brain [8]): 15955 ng·h/g; AUC (Brain [9]): 898 ng·h/g; AUC (Brain [10]): 0 ng·h/g
0.34 nM | 0.08 nM | 0.1 µg/mL (≈ 0.252 µM) | O=C(Nc1cccnn1)N1CCN(c2nccc(-c3cc(F)cc(F)c3)n2)CC1 | 0.9% | 
4.3 nM | 2.2 nM |  | O=C(Nc1cccnn1)N1CCN(c2cc(-c3ccc(F)cc3F)ccn2)CC1 |  | 
1.2 nM | 0.072 nM | 0.16 µg/mL (≈ 0.403 µM) | O=C(Nc1cccnn1)N1CCN(c2nccc(-c3cccc(F)c3F)n2)CC1 | 18.9% | 
0.43 nM | 1.1 nM | 0.85 µg/mL (≈ 2.14 µM) | O=C(Nc1cccnn1)N1CCN(c2nccc(-c3ccc(F)cc3F)n2)CC1 |  | 
0.17 nM | 0.025 nM | < 0.06 µg/mL | O=C(Nc1cccnn1)N1CCN(c2nccc(-c3cc(F)ccc3F)n2)CC1 | 2.2% | 
